Reference: ChEMBL document CHEMBL5104174, “Development of tumor-targeting aza-vesamicol derivatives with high affinity for sigma receptors for cancer theranostics” (RSC Med Chem, 2022)
Values belong to the molecule of their own block, whether it stands above or below them.

Legend:
[1] = Biodistribution in liver of Balb/c mouse xenografted with human DU-145 cells assessed as radioactivity at 37 kBq, iv and measured upto 24 hrs post-injection by gamma counter analysis; assay type: ADME, organism-based; settings: in vivo
Procedure, shortened: (§1)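 About 5 × 10⁶ DU-145 cells injected sc into the right dorsum of 4-week-old male BALB/c nude mice. Sacrificed at 1 and 24 h. Gamma counting, expressed as % injected dose, mean ± SD.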

[2] = Drug uptake in tumor of Balb/c mouse xenografted with human DU-145 cells assessed as radioactivity at 37 kBq, iv and measured upto 24 hrs post-injection by gamma counter analysis; assay type: ADME, organism-based, Neoplasm; settings: in vivo; procedure, shortened: as §1
[3] = Biodistribution in lung of Balb/c mouse xenografted with human DU-145 cells assessed as radioactivity at 37 kBq, iv and measured upto 24 hrs post-injection by gamma counter analysis; assay type: ADME, organism-based; settings: in vivo; procedure, shortened: as §1
[4] = Biodistribution in kidney of Balb/c mouse xenografted with human DU-145 cells assessed as radioactivity at 37 kBq, iv and measured upto 24 hrs post-injection by gamma counter analysis; assay type: ADME, organism-based; settings: in vivo; procedure, shortened: as §1
[5] = target: T1, Sigma intracellular receptor 2 (Rattus norvegicus, UniProt Q5U3Y7); assay: Displacement of [3H]DTG from sigma-2 receptor in Sprague-Dawley rat liver membrane incubated for 90 mins in presence of by liquid scintillation counter analysis (+)-pentazocine by liquid scintillation counter analysis; assay type: cell membranes
T1 sequence (Q5U3Y7 whole entry): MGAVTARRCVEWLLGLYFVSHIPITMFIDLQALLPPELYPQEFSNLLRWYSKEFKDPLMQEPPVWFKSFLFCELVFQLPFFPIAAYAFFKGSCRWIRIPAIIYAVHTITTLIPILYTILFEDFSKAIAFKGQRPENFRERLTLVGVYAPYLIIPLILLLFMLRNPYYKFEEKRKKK

[6] = target: Sigma non-opioid intracellular receptor 1 (Rattus norvegicus, UniProt Q9R0C9); assay: Displacement of (+)-[3H]pentazocine from sigma-1 receptor in Sprague-Dawley rat cerebral membrane incubated for 90 mins by liquid scintillation counter analysis; assay type: cell membranes, Cerebrum
Sigma non-opioid intracellular receptor 1, sequence (Q9R0C9 whole entry): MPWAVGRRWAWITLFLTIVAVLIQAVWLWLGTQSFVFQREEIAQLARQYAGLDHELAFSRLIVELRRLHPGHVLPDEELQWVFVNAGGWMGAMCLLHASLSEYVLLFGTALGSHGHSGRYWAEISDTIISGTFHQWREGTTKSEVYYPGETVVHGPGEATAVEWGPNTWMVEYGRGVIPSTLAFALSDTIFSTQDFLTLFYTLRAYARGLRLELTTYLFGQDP

[7] = Drug uptake in tumor of Balb/c mouse xenografted with human DU-145 cells at 38 MBq, iv and measured after 24 hrs post-injection by SPECT/CT analysis; assay type: ADME, organism-based, Neoplasm; settings: in vivo
Procedure, shortened: (§2)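 DU-145 sc xenografts in BALB/c nude mice. HPLC-purified 123I-tracer given iv, 50 MBq or 38 MBq per tracer. Small-animal SPECT/CT at 24 h postinjection, 0.8 mm voxels.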

[8] = Drug uptake in pancreas of Balb/c mouse xenografted with human DU-145 cells at 38 MBq, iv and measured after 24 hrs post-injection by SPECT/CT analysis; assay type: ADME, organism-based; settings: in vivo; procedure, shortened: as §2
[9] = Drug uptake in thyroid gland of Balb/c mouse xenografted with human DU-145 cells at 38 MBq, iv and measured after 24 hrs post-injection by SPECT/CT analysis; assay type: ADME, organism-based; settings: in vivo; procedure, shortened: as §2
[10] = Metabolic stability in mouse plasma assessed parent compound remaining at 74 to 93 kBq incubated for 24 hrs by RP-HPLC analysis; assay type: ADME, cell-free; settings: dose 74-93 kBq, read-out: Stability
Procedure, shortened: (§3)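 Ice-cold acetonitrile added, centrifuged 1700 g for 15 min at 4 °C, filtered 0.45 μm. Intact tracer measured by RP-HPLC; mean ± SD of three samples.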

[11] = 1-Octanol/PBS partition coefficient, logP of the compound at pH 7.4 by shake flask method; assay type: physicochemical
Procedure, shortened: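 Radioiodinated tracer partitioned between 1-octanol and 0.1 M phosphate buffer pH 7.4 by shake-flask. Ratio of radioactivity in octanol to that in buffer, expressed as log P. Mean ± SD of four samples.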

[12] = Drug uptake in tumor of Balb/c mouse xenografted with human DU-145 cells assessed as radioactivity at 37 kBq, iv and measured after 1 hrs post-injection by gamma counter analysis; assay type: ADME, organism-based, Neoplasm; settings: in vivo; procedure, shortened: as §1
[13] = Drug uptake in human DU-145 cells assessed as radioactivity at 3.7 kBq incubated for 15 to 120 mins; assay type: ADME, cell-based; settings: time 15-120 min
Procedure, shortened: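 DU-145 cells grown in RPMI 1640 with 10% FBS, seeded and pre-incubated 24 h. Washed with ice-cold PBS, lysed in 1 M NaOH, counted and normalized to BCA protein. Mean ± SD.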

[14] = Biodistribution in ddY mouse neck assessed as radioactivity at 18 to 33 kBq, […] by gamma counter analysis; assay type: ADME, organism-based; settings: in vivo, iv, dose 18-33 kBq
[15] = Biodistribution in ddY mouse blood assessed as blood clearance by measuring radioactivity at 18 to 33 kBq, iv […] and measured upto 24 hrs post-injection by gamma counter analysis; assay type: ADME, organism-based; settings: in vivo, dose 18-33 kBq
Procedure, shortened: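 Male ddY mice, 6 weeks old, 28–30 g. Sacrificed at 10, 30 min, 1, 4, 8 and 24 h postinjection. Tissue radioactivity counted in a gamma counter.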

[16] = Stability of the compound in pH 7.4 phosphate buffer assessed as parent compound remaining at 22 to 82 kBq incubated for 24 hrs by RP-HPLC analysis; assay type: physicochemical; settings: dose 22-82 kBq, read-out: Stability
[17] = Metabolic stability in mouse plasma assessed parent compound remaining at 74 to 93 kBq incubated for 1 hrs by RP-HPLC analysis; assay type: ADME, cell-free; settings: dose 74-93 kBq, read-out: Stability; procedure, shortened: as §3
[18] = Drug uptake in thyroid gland of Balb/c mouse xenografted with human DU-145 cells at 50 MBq, iv and measured after 24 hrs post-injection by SPECT/CT analysis; assay type: ADME, organism-based; settings: in vivo; procedure, shortened: as §2
[19] = Drug uptake in pancreas of Balb/c mouse xenografted with human DU-145 cells at 50 MBq, iv and measured after 24 hrs post-injection by SPECT/CT analysis; assay type: ADME, organism-based; settings: in vivo; procedure, shortened: as §2
[20] = Drug uptake in tumor of Balb/c mouse xenografted with human DU-145 cells at 50 MBq, iv and measured after 24 hrs post-injection by SPECT/CT analysis; assay type: ADME, organism-based, Neoplasm; settings: in vivo; procedure, shortened: as §2

Compound: O[C@H]1CCCC[C@@H]1N1CCN(CCCc2ccc([125I])cc2)CC1 (relative stereo)
Drug uptake [1]: Active
Drug uptake [2]: Active
Drug uptake [3]: Active
Drug uptake [4]: Active

Compound: O[C@H]1CCCC[C@@H]1N1CCN(CCc2ccccc2Br)CC1 (relative stereo)
Ki [5]: 41.8 nM
Ki [6]: 10.2 nM

Compound: O[C@H]1CCC[C@@H]1N1CCN(CCc2cccc(Br)c2)CC1 (relative stereo)
Ki [5]: 138 nM
Ki [6]: 12.4 nM

Compound: O[C@H]1CCC[C@@H]1N1CCN(CCc2cccc(I)c2)CC1 (relative stereo)
Ki [5]: 73.6 nM
Ki [6]: 7.9 nM

Compound: O[C@H]1CCC[C@@H]1N1CCN(CCCc2cccc([123I])c2)CC1 (relative stereo)
Drug uptake [7]: Active
Drug uptake [8]: Active
Drug uptake [9]: Active

Compound: O[C@H]1CCC[C@@H]1N1CCN(CCCc2ccccc2Br)CC1 (relative stereo)
Ki [5]: 116 nM
Ki [6]: 37.1 nM

Compound: O[C@H]1CCC[C@@H]1N1CCN(CCCc2cccc([125I])c2)CC1 (relative stereo)
Drug uptake [2]: Active
remaining at 24 h [10]: 94.8%
logD [11]: 2.5
Drug uptake [12]: Active
Drug uptake [13]: Active
Drug uptake [14]: Active
Drug uptake [15]: Active
remaining at 24 h [16]: 96.3%
remaining at 1 h [17]: 96.5%

Compound: O[C@H]1CCC[C@@H]1N1CCN(CCc2ccc(Br)cc2)CC1 (relative stereo)
Ki [5]: 148 nM
Ki [6]: 9.9 nM

Compound: O[C@H]1CCC[C@@H]1N1CCN(CCc2cccc([125I])c2)CC1 (relative stereo)
Drug uptake [2]: Active
remaining at 24 h [10]: 81.3%
logD [11]: 2.08
Drug uptake [12]: Active
Drug uptake [13]: Active
Drug uptake [14]: Active
Drug uptake [15]: Active
remaining at 24 h [16]: 96.9%
remaining at 1 h [17]: 95.6%

Compound: O[C@H]1CCCC[C@@H]1N1CCN(CCc2ccc(Br)cc2)CC1 (relative stereo)
Ki [5]: 44.5 nM
Ki [6]: 9.8 nM

Compound: O[C@H]1CCC[C@@H]1N1CCN(CCc2cccc([123I])c2)CC1 (relative stereo)
Drug uptake [18]: Active
Drug uptake [19]: Active
Drug uptake [20]: Active

Compound: O[C@H]1CCCC[C@@H]1N1CCC(c2ccc([125I])cc2)CC1
Drug uptake [1]: Active
Drug uptake [2]: Active
Drug uptake [3]: Active
Drug uptake [4]: Active

Compound: O[C@H]1CCC[C@@H]1N1CCN(CCc2ccccc2Br)CC1 (relative stereo)
Ki [5]: 371 nM
Ki [6]: 21.5 nM

The remaining molecules from weak to strong by Ki [5], led by results:

Ki [5]: 32.5 nM
Ki [6]: 19.4 nM
Compound: O[C@H]1CCCC[C@@H]1N1CCN(CCCc2ccccc2Br)CC1 (relative stereo)

Ki [5]: 26 nM
Ki [6]: 4.4 nM
Compound: O[C@H]1CCCC[C@@H]1N1CCN(CCCc2ccc(Br)cc2)CC1 (relative stereo)

Ki [5]: 25.1 nM
Ki [6]: 17.2 nM
Compound: O[C@H]1CCCC[C@@H]1N1CCN(CCc2cccc(Br)c2)CC1 (relative stereo)

Ki [5]: 22.2 nM
Ki [6]: 7.7 nM
Compound: O[C@H]1CCCC[C@@H]1N1CCN(CCCc2cccc(Br)c2)CC1 (relative stereo)

Ki [5]: 16.9 nM
Ki [6]: 14.6 nM
Compound: O[C@H]1CCC[C@@H]1N1CCN(CCCc2cccc(I)c2)CC1 (relative stereo)

Ki [5]: 12.6 nM
Ki [6]: 8.1 nM
Compound: O[C@H]1CCC[C@@H]1N1CCN(CCCc2ccc(Br)cc2)CC1 (relative stereo)

Ki [5]: 8.1 nM
Ki [6]: 4.8 nM
Compound: O[C@H]1CCC[C@@H]1N1CCN(CCCc2cccc(Br)c2)CC1 (relative stereo)
